These results are taken from ChEMBL document CHEMBL1126750, “Nonpeptide angiotensin II receptor antagonists. Synthesis and biological activity of benzimidazolecarboxylic acids” (J Med Chem, 1993).

For assay [1], the target named is T1, Angiotensin II receptor (Rattus norvegicus) (UniProt P29089+P25095+P35351). The assay can be described thus: Percent inhibition of the Angiotensin-II (0.1ug/kg, iv) induced pressor response after 3 hours of administration (3 mg/kg po) in rats. The format is functional, organism-based. In outline:
(§1)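 Conscious male Sprague-Dawley rats dosed orally with test compound; pressor response to AII challenge (0.1 µg/kg iv) measured at 3 and 7 h after dosing and expressed as percent inhibition. Duplicate experiments, with n = 3 for some compounds; variation in % inhibition under 30%.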

Assay [2] concerns Rattus norvegicus. Put plainly: (§2) Percent inhibition of the Angiotensin-II (0.1micro g/kg, iv) induced pressor response after 7 hours of administration (3 mg/kg po) in rats. Type of assay: functional. The method, boiled down:
as §1

In assay [3] the target is T1, Angiotensin II receptor (Rattus norvegicus). The description is as §2. The format is functional, organism-based. The method, boiled down: as §1
The subject of assay [4] is Rattus norvegicus. Put plainly: Percent inhibition of the Angiotensin-II (0.1 micro g/kg, iv) induced pressor response after 7 hours of administration (1 mg/kg po) in rats. Type of assay: functional. The method, boiled down:
as §1

The target of assay [5] is T1, Angiotensin II receptor (Rattus norvegicus). The assay can be described thus: Percent inhibition of the Angiotensin-II (0.1ug/kg, iv) induced pressor response after 3 hours of administration (1 mg/kg po) in rats. Type of assay: functional, organism-based. In outline: as §1
For assay [6], the system named is Rattus norvegicus. Put plainly: Percent inhibition of the Angiotensin-II (0.1ug/kg, iv) induced pressor response after 3 hours of administration (10 mg/kg po) in rats. Type of assay: functional. In outline: as §1
Assay [7] concerns Rattus norvegicus. Put plainly: Percent inhibition of the Angiotensin-II (0.1micro g/kg, iv) induced pressor response after 7 hours of administration (10 mg/kg po) in rats. The format is functional. In outline: as §1
In assay [8] the target is T2, Type-1 angiotensin II receptor (Bos taurus, UniProt P25104).
T2 sequence (P25104 whole entry): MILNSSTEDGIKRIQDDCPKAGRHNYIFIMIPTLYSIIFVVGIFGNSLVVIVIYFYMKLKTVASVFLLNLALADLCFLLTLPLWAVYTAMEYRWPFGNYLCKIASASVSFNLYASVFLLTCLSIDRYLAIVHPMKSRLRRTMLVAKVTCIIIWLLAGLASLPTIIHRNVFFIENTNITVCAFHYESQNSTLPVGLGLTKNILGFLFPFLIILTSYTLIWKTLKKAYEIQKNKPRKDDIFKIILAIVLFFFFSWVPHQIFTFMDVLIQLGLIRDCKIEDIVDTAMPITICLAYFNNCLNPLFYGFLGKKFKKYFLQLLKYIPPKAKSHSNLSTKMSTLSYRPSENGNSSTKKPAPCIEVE
Put plainly: Inhibition of specific binding of [125 I ] Angiotensin-II (0.2 nM) to bovine adrenal cortex. Type of assay: tissue-based.

The species named for assay [9] is Oryctolagus cuniculus. Put plainly: Concentration required for inhibition of Angiotensin-II induced rabbit aorta strips contraction. Type of assay: functional. The method, boiled down:
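Isolated rabbit aortic strips contracted with AII (10 nM); test compound inhibition measured from concentration-inhibition curves, n = 6-8; IC50 is the concentration halving the AII-induced contraction.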

Assay [10] deals with Rattus norvegicus. The assay can be described thus: Percent inhibition of the Angiotensin-II (0.1micro g/kg, iv) induced pressor response after 7 hours of administration (1 mg/kg po) in rats. Type of assay: functional. The method, boiled down: as §1
Assay [11] has as its target T1, Angiotensin II receptor (Rattus norvegicus). Put plainly: Percent inhibition of the Angiotensin-II (0.1ug/kg, iv) induced pressor response after 7 hours of administration (1 mg/kg po) in rats. The format is functional, organism-based. The method, boiled down:
as §1

In assay [12] the test system is Rattus norvegicus. The assay can be described thus: Percent inhibition of the Angiotensin-II (0.1ug/kg, iv) induced pressor response after 7 hours of administration (3 mg/kg po) in rats. The format is functional. In outline:
as §1

Assay [13] deals with Rattus norvegicus. Put plainly: Percent inhibition of the Angiotensin-II (0.1micro g/kg, iv) induced pressor response after 3 hours of administration (10 mg/kg po) in rats. The format is functional. In outline: as §1
The test system of assay [14] is Rattus norvegicus. Put plainly: Percent inhibition of the Angiotensin-II (0.1micro g/kg, iv) induced pressor response after 7 hours of administration (1 mg/kg po) in rats. Type of assay: functional. The method, boiled down:
as §1

The subject of assay [15] is Rattus norvegicus. The assay can be described thus: Percent inhibition of the Angiotensin-II (0.1 micro g/kg, iv) induced pressor response after 3 hours of administration (3 mg/kg po) in rats. Type of assay: functional. In outline: as §1
Assay [16] concerns Rattus norvegicus. The assay can be described thus: Percent inhibition of the Angiotensin-II (0.1micro g/kg, iv) induced pressor response after 7 hours of administration (1 mg/kg po) in rat. The format is functional. In outline:
as §1

For orientation: inhibition means the drop in the measured response relative to a control, in per cent. A low value points to a response near the control. By Inhibition is commonly meant the percentage by which the read-out fell short of the control. Read a low Inhibition as a weak effect. Usually IC50 stands for the point on the concentration scale where inhibition reaches its midpoint.

`Cc1nc2cccc(C(=O)O)c2n1Cc1ccc(-c2ccccc2-c2nn[nH]n2)cc1` returned an inhibition in assay [1] of 50%. In addition, the Inhibition in [2] was 51%.

For the compound `CCCCNc1nc2cccc(C(=O)O)c2n1Cc1ccc(-c2ccccc2-c2nn[nH]n2)cc1`, the inhibition in [3] was 61%; in assay [1] it was 52%; in assay [5] it was 38%. The compound further yielded an Inhibition in [4] of 19%.

`CCOc1nc2cc(C(=O)O)ccc2n1Cc1ccc(-c2ccccc2-c2nn[nH]n2)cc1`: the Inhibition in [6] and in [7] was 4% throughout. Also, the IC50 in [8] came to 13000 nM; in assay [9] it was 191 nM.

As to `CCOc1nc2ccc(C(=O)O)cc2n1Cc1ccc(-c2ccccc2-c2nn[nH]n2)cc1`, the figures for the Inhibition in assay [6] and in assay [7] were 50% and 34%, respectively. Further, the IC50 in [8] was determined as 930 nM; in [9] it was 1.9 nM.

On to `CCNc1nc2cccc(C(=O)O)c2n1Cc1ccc(-c2ccccc2-c2nn[nH]n2)cc1`, for which the inhibition in assay [3] was determined as 100%; in assay [1] it was 100%; in assay [5] it was 81%. Moreover, the Inhibition in [10] is listed as 85%.

Take `CCCCc1nc2cccc(C(=O)O)c2n1Cc1ccc(-c2ccccc2-c2nn[nH]n2)cc1`: the inhibition turned out to be 53% in assay [11], 80% in assay [1] and 49% in [5]. The Inhibition in assay [2] stood at 76%.

As to `CCCOc1nc2cccc(C(=O)OCC)c2n1Cc1ccc(-c2ccccc2-c2nn[nH]n2)cc1`, the Inhibition in assay [12] came to 93%. In assay [1], this compound displayed an inhibition of 66%.

As to `CCOc1nc2c(C(=O)O)cccc2n1Cc1ccc(-c2ccccc2-c2nn[nH]n2)cc1`, the Inhibition in assay [6] is reported as 22%; in assay [7], 5%. The compound further returned an IC50 in [9] of 131 nM.

As for `CCOc1nc2cccc(C(=O)O)c2n1Cc1ccc(-c2ccccc2-c2nnn[nH]2)cc1`, the Inhibition in [13] and in assay [7] was 100% each time. Further, the inhibition turned out to be 92% in assay [11], 100% in [3], 100% in assay [1] and 100% in assay [5]. Further, the figures for the IC50 in assay [8] and in assay [9] were 110 nM and 0.2 nM, respectively.

For `CNc1nc2cccc(C(=O)O)c2n1Cc1ccc(-c2ccccc2-c2nn[nH]n2)cc1`, the Inhibition in assay [14] is reported as 49%. In [5], this compound returned an inhibition of 28%.

Regarding `CCc1nc2cccc(C(=O)O)c2n1Cc1ccc(-c2ccccc2-c2nn[nH]n2)cc1`, the inhibition in [11] came out at 62%; in assay [3] it was 95%; in [5] it was 79%. Besides, the Inhibition in [15] came out at 96%.

In turn, `CNCc1nc2cccc(C(=O)O)c2n1Cc1ccc(-c2ccccc2-c2nn[nH]n2)cc1` had an Inhibition in assay [16] of 50%. In assay [8], this compound yielded an IC50 of 800 nM. Moreover, the inhibition in assay [5] was 42%.
